Test results published in ChEMBL document CHEMBL1152353, “Pyrimido[5,4-e][1,2,4]triazine-5,7(1H,6H)-dione derivatives as novel small molecule chaperone amplifiers” (Bioorg Med Chem Lett, 2009).
pEC50: −log10 of the molar value. The source made the active and inactive calls. No cut-off for these calls is given here.

How the values were obtained:
[1] = molecular target: T1, Heat shock factor protein 1 (Homo sapiens) (UniProt Q00613); assay: Amplification of HSF1 transcriptional activity in human HeLa cells assessed as granule formation pretreated for 3 hrs by immunocytochemical staining; format: cell-based
T1 sequence (whole entry): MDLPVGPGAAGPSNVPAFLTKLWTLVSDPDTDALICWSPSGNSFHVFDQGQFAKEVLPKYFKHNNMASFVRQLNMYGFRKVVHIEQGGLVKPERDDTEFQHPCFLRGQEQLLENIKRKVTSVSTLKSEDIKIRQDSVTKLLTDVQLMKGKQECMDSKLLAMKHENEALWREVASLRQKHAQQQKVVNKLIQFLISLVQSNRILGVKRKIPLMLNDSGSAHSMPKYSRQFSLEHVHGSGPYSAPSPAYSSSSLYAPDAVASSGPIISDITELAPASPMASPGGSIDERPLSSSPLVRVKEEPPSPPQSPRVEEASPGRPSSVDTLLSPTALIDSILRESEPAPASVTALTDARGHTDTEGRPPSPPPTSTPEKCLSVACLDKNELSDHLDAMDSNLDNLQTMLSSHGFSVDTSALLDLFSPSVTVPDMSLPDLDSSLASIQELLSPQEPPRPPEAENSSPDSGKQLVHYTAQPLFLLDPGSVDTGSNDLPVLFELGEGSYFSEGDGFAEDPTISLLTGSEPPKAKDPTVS
Summary of the method: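 HeLa cells pretreated with compound 1 h, then mild heat shock 41 °C for 2 h, no recovery; control arm pretreated 3 h at 37 °C without heat shock. Compound diluted 200-fold, 0.3 to 80 µM range.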

SK-N-SH [2] = assay: Cytoprotection against rotenone stress-induced toxicity in human SK-N-SH cells at 1.25 uM after 48 hrs by MTS assay; format: functional
Summary of the method: (§1)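 SK-N-SH neuroblastoma cells (within passage 6) seeded in DMEM with 0.1% FBS for 18 h, then fresh medium with 200 nM rotenone (final) plus compound, 0.019 to 10 µM. Incubated 48 h, then MTS viability read. Cytoprotection expressed as viability increase over the rotenone DMSO control; EC50 = concentration giving half-maximal protection. Data averaged over multiple tests.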

SK-N-SH [3] = assay: Cytoprotection against rotenone stress-induced toxicity in human SK-N-SH cells assessed as increase in cell viability after 48 hrs by MTS assay relative to control; format: functional; set-up: concentration or dose not given beside the values; summary of the method: as §1
[4] = Cytotoxicity against human HeLa cells after 72 hrs by MTS assay; format: cell-based; conditions: HeLa cells
Summary of the method: (§2)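 HeLa (8000 cells/well) or SK-N-SH (14,000 cells/well) cells seeded in DMEM with 10% FBS for 18 h. Compound added at 1:200 dilution, final 0.3 to 80 µM, 0.5% v/v DMSO. Exposure 72 h, then MTS/PMS for 4 h, SDS to 1.4% w/v, absorbance at 492 nm. CC50 = concentration giving half-maximal cytotoxicity.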

[5] = Cytotoxicity against human SK-N-SH cells after 72 hrs by MTS assay; format: cell-based; summary of the method: as §2
SK-N-SH [6] = assay: Cytoprotection against rotenone stress-induced toxicity in human SK-N-SH cells assessed as increase in cell survival at 0.625 after 48 hrs by MTS assay relative to control; format: functional; summary of the method: as §1
SK-N-SH [7] = assay: Cytoprotection against rotenone stress-induced toxicity in human SK-N-SH cells after 48 hrs by MTS assay; format: functional, cell-based; conditions: for pEC50: Homo sapiens, SK-N-SH, 48 h, read-out: EC50; for EC50: sk-n-sh; summary of the method: as §1
[8] = Therapeutic index, ratio of CC50 for human SK-N-SH cells to EC50 for human SK-N-SH cells; format: cell-based; conditions: read-out: Ratio CC50/EC50
[9] = Therapeutic index, ratio of […]; format: cell-based; conditions: read-out: FC
SK-N-SH [10] = assay: Cytoprotection against rotenone stress-induced toxicity in human SK-N-SH cells at 0.16 uM after 48 hrs by MTS assay; format: functional
Summary of the method: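 SK-N-SH cells (within passage 6) seeded in DMEM with 0.1% FBS for 18 h, then fresh medium with rotenone (final 200 nM) plus compound (range from 0.019 up to 10). Incubated 48 h, viability by MTS; cytoprotection as viability increase over DMSO-plus-rotenone control.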

SH-SY5Y [11] = assay: Cytoprotection against oxygen-glucose deprivation-induced cytotoxicity in human SH-SY5Y cells at 0.5 uM after 28 hrs by MTS assay; format: functional
Summary of the method: (§3)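 SH-SY5Y cells plated on collagen I-coated wells, grown 16–24 h in complete medium, washed twice in deoxygenated glucose- and serum-free medium; compound added within 1 h before OGD. Chambers flushed with 95% N₂/5% CO₂, residual O₂ <1%, held at 37 °C for 28 h. MTS viability; cytoprotection = (MTS_compound − MTS_DMSO)/MTS_DMSO × 100% versus OGD DMSO control.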

SH-SY5Y [12] = assay: Cytoprotection against oxygen-glucose deprivation-induced cytotoxicity in human SH-SY5Y cells at 1 uM after 28 hrs by MTS assay; format: functional; summary of the method: as §3
SH-SY5Y [13] = assay: Cytoprotection against oxygen-glucose deprivation-induced cytotoxicity in human SH-SY5Y cells at 2.5 uM after 28 hrs by MTS assay; format: functional; summary of the method: as §3
[14] = molecular target: T2, Heat shock factor protein 1 (Homo sapiens, UniProt Q00613); assay: Amplification of HSF1 transcriptional activity in human heat shock-induced HeLa cells assessed as granule formation treated 1 hr before heat shock challenge measured after 2 hrs without recovery time by immunocytochemical staining; format: cell-based
T2 sequence (Q00613 whole entry): T1 sequence (whole entry)
Summary of the method: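 HeLa cells given compound 1 h before mild heat shock at 41 °C for 2 h, no recovery; compound diluted 200-fold, 0.3 to 80 µM. Unstressed control plates kept at 37 °C for 3 h. HSF1 immunocytochemical staining, imaged at 10×.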

CCn1nc(-c2ccc(C)o2)[n+]([O-])c2c(=O)n(C)c(=O)nc1-2
Activity [1]: inactive | Activity (SK-N-SH [2]): 56% | Activity (SK-N-SH [3]): 56% | CC50 at 72 h [4]: 9.8 µM | CC50 at 72 h [5]: 3.3 µM

CCCCn1nc(-c2ccc3ccccc3n2)nc2c(=O)n(C)c(=O)nc1-2
Activity (SK-N-SH [6]): 103% | Activity [1]: inactive | pEC50 (SK-N-SH [7]): 6.54 | Activity (SK-N-SH [3]): 71% | CC50 at 72 h [4]: 9.5 µM | CC50 at 72 h [5]: 4 µM

CCCCn1nc(-c2ccc(C)o2)nc2c(=O)n(C)c(=O)nc1-2
Activity [1]: inactive | pEC50 (SK-N-SH [7]): 6.48 | Activity (SK-N-SH [3]): 23% | CC50 at 72 h [4]: 7.8 µM | CC50 at 72 h [5]: 5.3 µM

CC(C)Cn1nc(-c2nc3ccccc3s2)nc2c(=O)n(C)c(=O)nc1-2
Activity [1]: inactive | pEC50 (SK-N-SH [7]): 6.57 | Activity (SK-N-SH [3]): 67% | CC50 at 72 h [4]: 7.9 µM | CC50 at 72 h [5]: 3.7 µM

Cn1c(=O)nc2n(Cc3ccc(F)cc3)nc(-c3nc4ccccc4s3)nc-2c1=O
Activity [1]: inactive | EC50 (SK-N-SH [7]): Not Active | Activity (SK-N-SH [3]): inactive | CC50 at 72 h [4]: 23.4 µM | CC50 at 72 h [5]: 21.3 µM

CCn1nc(-c2ccc(C)s2)nc2c(=O)n(C)c(=O)nc1-2
Activity [1]: inactive | pEC50 (SK-N-SH [7]): 5.88 | Activity (SK-N-SH [3]): 50% | selectivity ratio [8]: ≤ 48 | CC50 at 72 h [4]: 22.2 µM | CC50 at 72 h [5]: 63.5 µM | selectivity ratio [9]: ≤ 7

CCCCn1nc(-c2ccc[nH]2)[n+]([O-])c2c(=O)n(C)c(=O)nc1-2
Activity [1]: inactive | pEC50 (SK-N-SH [7]): 6.19 | Activity (SK-N-SH [3]): 49% | CC50 at 72 h [4]: 6.3 µM | CC50 at 72 h [5]: 1.5 µM

CC1=C(O)C(=O)C=C2C1=CC=C1[C@@]2(C)CC[C@@]2(C)[C@@H]3C[C@](C)(C(=O)O)CC[C@]3(C)CC[C@]12C [CELASTROL]
Activity (SK-N-SH [10]): 24% | Activity (SK-N-SH [3]): 24% | CC50 at 72 h [4]: 3 µM | CC50 at 72 h [5]: 1.6 µM | Activity (SH-SY5Y [11]): 8% | Activity (SH-SY5Y [12]): 18% | Activity (SH-SY5Y [13]): -22%

CCCCn1nc(-c2ncc[nH]2)nc2c(=O)n(C)c(=O)nc1-2
Activity [1]: inactive | pEC50 (SK-N-SH [7]): 6.52 | Activity (SK-N-SH [3]): 56% | CC50 at 72 h [4]: 3.6 µM | CC50 at 72 h [5]: 1.3 µM

Cn1c(=O)nc2[nH]nc(-c3cccs3)nc-2c1=O
EC50 [14]: Not Active | EC50 (SK-N-SH [7]): Not Active | Activity (SK-N-SH [3]): inactive

CCCCn1nc(-c2ccc(C)s2)[n+]([O-])c2c(=O)n(C)c(=O)nc1-2
Activity [1]: inactive | pEC50 (SK-N-SH [7]): 6.72 | Activity (SK-N-SH [3]): 27% | CC50 at 72 h [4]: 6.6 µM | CC50 at 72 h [5]: 7.2 µM

CCCCn1nc(-c2ccc(C)s2)nc2c(=O)n(C)c(=O)nc1-2
Activity [1]: inactive | Activity (SK-N-SH [2]): 44% | Activity (SK-N-SH [3]): 44% | CC50 at 72 h [4]: 15.3 µM | CC50 at 72 h [5]: 18.2 µM

Cn1c(=O)nc2n(Cc3ccccc3)nc(-c3nc4ccccc4s3)nc-2c1=O
Activity [1]: inactive | pEC50 (SK-N-SH [7]): 5.63 | Activity (SK-N-SH [3]): 27% | CC50 at 72 h [4]: 7.3 µM | CC50 at 72 h [5]: 5.6 µM

Cn1c(=O)[nH]c2nnc(-c3cccs3)nc2c1=O
CC50 at 72 h [4]: > 80 µM | CC50 at 72 h [5]: > 80 µM
